The source made the active and inactive calls. The calls are words filed in the database; no cut-off is given here. A value given as a limit tells only on which side of the number the result lay.

Holding throughout (format): cell-based
Test [1] concerns the target T1, Toll-like receptor 8 (Homo sapiens) (UniProt Q9NR97).
T1 sequence (whole entry): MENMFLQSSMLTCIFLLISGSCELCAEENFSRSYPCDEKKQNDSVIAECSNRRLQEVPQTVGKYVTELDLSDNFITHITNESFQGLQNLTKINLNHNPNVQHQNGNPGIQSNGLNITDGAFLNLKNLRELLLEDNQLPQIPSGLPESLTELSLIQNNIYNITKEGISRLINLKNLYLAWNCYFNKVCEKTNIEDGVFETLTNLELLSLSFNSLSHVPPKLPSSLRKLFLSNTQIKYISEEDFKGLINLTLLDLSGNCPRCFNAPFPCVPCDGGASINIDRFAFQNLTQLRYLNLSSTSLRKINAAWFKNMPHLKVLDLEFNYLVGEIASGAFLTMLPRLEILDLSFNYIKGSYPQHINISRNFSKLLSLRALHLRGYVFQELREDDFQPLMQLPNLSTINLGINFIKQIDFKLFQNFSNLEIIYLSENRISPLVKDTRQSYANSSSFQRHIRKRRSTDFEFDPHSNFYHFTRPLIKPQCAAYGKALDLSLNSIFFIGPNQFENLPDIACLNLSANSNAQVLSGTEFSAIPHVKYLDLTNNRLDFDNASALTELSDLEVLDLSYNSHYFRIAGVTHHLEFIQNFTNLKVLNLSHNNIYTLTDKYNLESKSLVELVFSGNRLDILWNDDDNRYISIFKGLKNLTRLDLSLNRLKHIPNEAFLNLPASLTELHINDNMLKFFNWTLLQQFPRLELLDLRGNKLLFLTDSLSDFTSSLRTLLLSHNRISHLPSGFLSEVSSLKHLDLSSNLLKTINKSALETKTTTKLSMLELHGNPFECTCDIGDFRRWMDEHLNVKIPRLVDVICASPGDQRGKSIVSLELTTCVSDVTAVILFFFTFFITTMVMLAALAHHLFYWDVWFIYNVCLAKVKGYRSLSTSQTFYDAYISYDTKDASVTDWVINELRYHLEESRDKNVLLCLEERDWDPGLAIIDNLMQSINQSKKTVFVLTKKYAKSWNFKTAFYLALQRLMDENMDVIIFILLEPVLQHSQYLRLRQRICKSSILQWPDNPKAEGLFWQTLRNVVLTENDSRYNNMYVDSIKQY
The experiment in a line: Agonist activity at TLR8 in human PBMC assessed as induction of myeloid dendritic cell maturation by measuring increase in CD80 level at 0.1 uM after 6 hrs by flow cytometry relative to control. In a few lines: (§1)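 hPBMCs stimulated 6 h at a single 0.1 μM dose; HLA-DR, MHC-I, CD80 and CD86 on mDCs and pDCs measured by flow cytometry, expressed as fold change versus unstimulated cells. Mean ± SD of three independent experiments in three different donors.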
In general terms: In flow cytometry, cells or beads pass a laser one at a time.

Test [2] addresses T1, Toll-like receptor 8 (Homo sapiens). The experiment in a line: Agonist activity at TLR8 in human PBMC assessed as induction of myeloid dendritic cell maturation by measuring HLA-DR level at 0.1 uM after 6 hrs by flow cytometry. In a few lines: as §1
Test [3] shares this target. Description: Agonist activity at TLR8 in human PBMC assessed as induction of myeloid dendritic cell maturation by measuring CD86 level at 0.1 uM after 6 hrs by flow cytometry. The essentials:
as §1

The target in test [4] is T2, Toll-like receptor 7 (Homo sapiens, UniProt Q9NYK1).
T2 sequence (Q9NYK1 whole entry): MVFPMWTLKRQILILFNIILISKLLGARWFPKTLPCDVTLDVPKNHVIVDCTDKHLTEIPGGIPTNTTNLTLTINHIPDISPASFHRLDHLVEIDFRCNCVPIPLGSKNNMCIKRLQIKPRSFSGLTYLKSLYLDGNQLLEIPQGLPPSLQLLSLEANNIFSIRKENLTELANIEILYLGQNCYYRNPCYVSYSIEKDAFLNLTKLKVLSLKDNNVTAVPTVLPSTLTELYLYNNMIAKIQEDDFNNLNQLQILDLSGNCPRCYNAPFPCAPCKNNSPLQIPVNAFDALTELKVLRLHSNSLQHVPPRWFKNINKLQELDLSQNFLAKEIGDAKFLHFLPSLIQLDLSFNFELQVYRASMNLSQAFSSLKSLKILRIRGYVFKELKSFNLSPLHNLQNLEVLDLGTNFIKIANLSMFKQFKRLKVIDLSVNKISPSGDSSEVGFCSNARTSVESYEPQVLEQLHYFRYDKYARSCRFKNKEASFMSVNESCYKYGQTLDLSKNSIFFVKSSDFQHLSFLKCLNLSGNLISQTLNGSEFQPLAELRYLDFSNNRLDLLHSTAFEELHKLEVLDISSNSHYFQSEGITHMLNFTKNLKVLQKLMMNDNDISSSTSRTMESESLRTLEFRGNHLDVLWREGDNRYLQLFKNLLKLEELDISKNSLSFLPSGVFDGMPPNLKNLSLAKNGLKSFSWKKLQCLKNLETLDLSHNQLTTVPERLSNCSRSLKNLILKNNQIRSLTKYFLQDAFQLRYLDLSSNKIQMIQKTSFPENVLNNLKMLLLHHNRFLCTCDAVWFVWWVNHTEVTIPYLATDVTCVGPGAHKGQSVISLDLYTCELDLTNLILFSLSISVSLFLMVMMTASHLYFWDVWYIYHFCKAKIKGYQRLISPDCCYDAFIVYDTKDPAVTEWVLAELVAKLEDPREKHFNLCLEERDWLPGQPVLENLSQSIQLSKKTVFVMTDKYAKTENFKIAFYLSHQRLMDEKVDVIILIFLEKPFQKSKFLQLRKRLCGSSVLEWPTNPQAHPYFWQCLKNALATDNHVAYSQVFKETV
The experiment in a line: Agonist activity at human TLR7 expressed in HEK293 cells assessed as induction of NFKappaB activity after 24 hrs by SEAP reporter gene assay. The essentials:
(§2)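 HEK293 cells stably transfected with hTLR7 or hTLR8 plus an NFκB-driven SEAP reporter, treated 24 h with compound over a μM range; SEAP secretion read out. EC50 as mean ± SD of three (TLR7) or four (TLR8) independent experiments.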

Test [5] addresses T3, Toll-like receptor 8 (Homo sapiens, UniProt Q9NR97).
T3 sequence (Q9NR97 whole entry): T1 sequence (whole entry)
Description: Agonist activity at human TLR8 expressed in HEK293 cells assessed as induction of NFKappaB activity after 24 hrs by SEAP reporter gene assay. In a few lines: as §2
(Reporter assays use an easily measured gene product as a stand-in for the process of interest.)

In test [6] the target is TLR7 and TLR8 (Homo sapiens) (UniProt Q9NYK1+Q9NR97). Description: Agonist activity at TLR7/TLR8 in human PBMC assessed as IFN alpha level. In a few lines:
(§3)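 IFNα secretion by hPBMCs across a μM dose range; MEC = lowest dose tested inducing cytokine, PC = dose giving highest level, PL = peak level at 10 μM. Data representative of one of three independent donors.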

Test [7] concerns the target T4, Toll-like receptor 7 (Homo sapiens) (UniProt Q9NYK1).
T4 sequence (whole entry): T2 sequence (Q9NYK1 whole entry)
Description: Agonist activity at TLR7 in human PBMC assessed as IFNalpha stimulation at 10 uM. The essentials:
as §3

The target in test [8] is T1, Toll-like receptor 8 (Homo sapiens). Description: Agonist activity at TLR8 in human PBMC assessed as TNFalpha level. The essentials:
(§4)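 TNFα secretion by hPBMCs across a μM dose range; MEC = lowest dose tested inducing cytokine, PC = dose giving highest level, PL = peak level at 10 μM. Data representative of one of three independent donors.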

The target is the same in test [9]. The experiment in a line: Agonist activity at TLR8 in human PBMC assessed as TNFalpha level at 10 uM. The essentials:
as §4

For test [10], the target named is T4, Toll-like receptor 7 (Homo sapiens). The experiment in a line: Agonist activity at TLR7 in human PBMC assessed as induction of plasmacytoid dendritic cell maturation by measuring CD86 level at 0.1 uM after 6 hrs by flow cytometry. The essentials: as §1
The target is the same in test [11]. Description: Agonist activity at TLR7 in human PBMC assessed as induction of plasmacytoid dendritic cell maturation by measuring CD80 level at 0.1 uM after 6 hrs by flow cytometry. In a few lines: as §1
Test [12] shares this target. Description: Agonist activity at TLR7 in human PBMC assessed as induction of plasmacytoid dendritic cell maturation by measuring HLA-DR level at 0.1 uM after 6 hrs by flow cytometry. In a few lines:
as §1

The target is the same in test [13]. The experiment in a line: Agonist activity at TLR7 in human PBMC assessed as induction of plasmacytoid dendritic cell maturation by measuring MHC-1 level at 0.1 uM after 6 hrs by flow cytometry. In a few lines: as §1
For test [14], the target named is Toll-like receptor 3 (Homo sapiens) (UniProt O15455). The experiment in a line: Agonist activity at human TLR3 expressed in HEK293 cells by SEAP reporter gene assay.
Chain of Toll-like receptor 3 (Homo sapiens) (O15455 whole entry): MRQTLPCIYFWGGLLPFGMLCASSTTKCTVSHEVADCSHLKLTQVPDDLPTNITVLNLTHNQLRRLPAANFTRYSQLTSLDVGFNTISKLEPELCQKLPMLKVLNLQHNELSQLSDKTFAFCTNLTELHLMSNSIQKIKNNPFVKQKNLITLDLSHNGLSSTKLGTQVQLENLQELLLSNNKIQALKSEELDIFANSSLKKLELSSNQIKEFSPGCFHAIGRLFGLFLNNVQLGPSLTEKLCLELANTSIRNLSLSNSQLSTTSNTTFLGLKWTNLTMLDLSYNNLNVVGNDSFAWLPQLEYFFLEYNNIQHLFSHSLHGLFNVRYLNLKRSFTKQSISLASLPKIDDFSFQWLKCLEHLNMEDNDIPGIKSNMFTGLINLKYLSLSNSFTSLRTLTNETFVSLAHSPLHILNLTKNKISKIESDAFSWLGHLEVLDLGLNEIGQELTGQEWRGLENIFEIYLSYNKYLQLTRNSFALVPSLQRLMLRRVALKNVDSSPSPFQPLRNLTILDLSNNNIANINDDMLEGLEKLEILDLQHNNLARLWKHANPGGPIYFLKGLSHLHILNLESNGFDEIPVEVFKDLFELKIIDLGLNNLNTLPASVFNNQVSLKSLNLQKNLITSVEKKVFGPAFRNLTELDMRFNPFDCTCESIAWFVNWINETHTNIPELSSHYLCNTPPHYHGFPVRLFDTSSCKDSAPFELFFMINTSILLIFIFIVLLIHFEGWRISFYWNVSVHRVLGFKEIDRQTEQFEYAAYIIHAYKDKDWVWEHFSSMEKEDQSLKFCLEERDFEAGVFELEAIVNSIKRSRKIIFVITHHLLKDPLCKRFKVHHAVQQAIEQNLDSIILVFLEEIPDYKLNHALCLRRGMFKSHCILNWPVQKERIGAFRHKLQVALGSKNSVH
Test [15] has as its target T5, Toll-like receptor 9 (Homo sapiens) (UniProt Q9NR96).
T5 sequence (whole entry): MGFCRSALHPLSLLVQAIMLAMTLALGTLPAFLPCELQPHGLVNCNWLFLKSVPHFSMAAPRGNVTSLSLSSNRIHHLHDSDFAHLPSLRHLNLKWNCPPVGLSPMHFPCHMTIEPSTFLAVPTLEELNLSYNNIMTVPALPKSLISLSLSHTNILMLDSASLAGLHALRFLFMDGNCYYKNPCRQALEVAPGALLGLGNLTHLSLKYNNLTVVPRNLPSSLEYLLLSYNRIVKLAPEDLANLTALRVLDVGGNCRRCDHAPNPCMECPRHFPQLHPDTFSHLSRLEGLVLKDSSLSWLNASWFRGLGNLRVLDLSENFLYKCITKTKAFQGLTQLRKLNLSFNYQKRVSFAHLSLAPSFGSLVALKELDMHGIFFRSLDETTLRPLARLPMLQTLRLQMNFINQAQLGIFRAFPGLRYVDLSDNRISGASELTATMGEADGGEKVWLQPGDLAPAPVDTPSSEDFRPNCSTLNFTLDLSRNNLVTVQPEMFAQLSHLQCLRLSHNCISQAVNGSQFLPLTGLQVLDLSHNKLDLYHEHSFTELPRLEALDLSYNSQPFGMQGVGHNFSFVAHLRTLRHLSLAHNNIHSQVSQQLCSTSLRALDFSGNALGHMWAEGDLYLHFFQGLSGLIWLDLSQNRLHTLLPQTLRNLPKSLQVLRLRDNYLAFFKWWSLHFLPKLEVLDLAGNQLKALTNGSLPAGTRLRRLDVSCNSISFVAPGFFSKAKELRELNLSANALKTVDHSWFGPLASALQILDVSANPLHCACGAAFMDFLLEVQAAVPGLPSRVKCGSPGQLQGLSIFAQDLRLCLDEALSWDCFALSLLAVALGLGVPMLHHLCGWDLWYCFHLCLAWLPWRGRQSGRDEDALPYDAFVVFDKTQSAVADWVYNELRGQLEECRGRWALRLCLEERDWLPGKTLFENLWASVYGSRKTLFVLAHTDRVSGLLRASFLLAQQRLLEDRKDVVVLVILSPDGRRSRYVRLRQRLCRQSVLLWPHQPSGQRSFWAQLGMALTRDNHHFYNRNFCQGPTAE
Description: Agonist activity at human TLR9 expressed in HEK293 cells by SEAP reporter gene assay.

The target of test [16] is T1, Toll-like receptor 8 (Homo sapiens). The experiment in a line: Agonist activity at TLR8 in human PBMC assessed as induction of myeloid dendritic cell maturation by measuring increase in MHC-1 level at 0.1 uM after 6 hrs by flow cytometry relative to control. The essentials: as §1
The target is the same in test [17]. The experiment in a line: Agonist activity at TLR8 in human PBMC assessed as induction of myeloid dendritic cell maturation by measuring increase in CD86 level at 0.1 uM after 6 hrs by flow cytometry relative to control. In a few lines:
as §1

By EC50 is commonly meant the midpoint of the concentration-response curve. In the case of `CCC[C@H](C)Oc1nc(N)c2[nH]c(=O)n(CC3CCN(CCO)CC3)c2n1`, the fold change (FC) in test [1] worked out at 1.5. Also, the outcome in test [2] and in test [3] was inactive. The values for the EC50 in test [4] and in test [5] were 4.06 µM and 2.14 µM, respectively. In addition, the ECmax in test [6] is 0.08 µM. Moreover, the MEC worked out at 0.016 µM in [6] and 2 µM in [8]. Moreover, the figures for the Activity in [7] and in test [9] were 4750 pg/mL and 10300 pg/mL, respectively.
`COCCOc1nc(N)c2[nH]c(=O)n(CC3CCNCC3)c2n1`: the outcome in test [10], in [11], in [12], in [13], in test [14] and in test [15] was inactive. In addition, the EC50 in test [4] was over 500 µM. In addition, the Activity in [7] is 2240 pg/mL.
As to `CCOCc1nc2c(N)nc3ccccc3c2n1CC(C)(C)O`, the fold change (FC) in test [16] stood at 1.4; in [17] it was 1.9. In addition, the ECmax in [6] stood at 10 µM. Further, the MEC in test [6] stood at 0.08 µM; in [8] it was 2 µM. Further, the Activity in test [7] worked out at 1410 pg/mL.

The values above are taken from ChEMBL document CHEMBL4627265, “Optimization of 8-oxoadenines with toll-like-receptor 7 and 8 activity” (Bioorg Med Chem Lett, 2020).
